According to publication PMC11128822 (Heliyon, 2024):
Read-outs that look alike come from different tables or passages of the source.

Assays:
[1] = Molnupiravir pharmacokinetics: NHC trough concentration in plasma and lung; assay type: in vivo, Syrian hamsters
Outline: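 MOV was given by oral gavage every 12 h, with the first dose at infection (D0), 12 h before (D-1) or 12 h after (D1). Hamsters were euthanised 15 h after the last dose on D3, giving trough values. Samples were EDTA plasma and lung lobes homogenised in 0.9 % NaCl. NHC was extracted with acetonitrile and quantified by UPLC-MS/MS (LLOQ 5 ng/mL). The partition coefficient was the lung:plasma concentration ratio.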

SARS-CoV-2 [2] = assay type: cell-based, human; conditions: D2 to D4
SARS-CoV-2 [3] = test: microbe, parasite or virus in culture; assay type: cell-based, human; conditions: for viral infectious titres at the apical side of HAE vs virus control: D2 to D4
SARS-CoV-2 genome [4] = assay type: in vivo, Syrian hamsters; conditions: hamster lungs
SARS-CoV-2 genome [5] = test: Sequence analysis of the full-length viral genome in HAE supernatants; assay type: cell-based, human
COVID-19 [6] = conditions: PANORAMIC trial, cited from earlier work
SARS-CoV-2 [7] = test: Lung histology of infected hamsters; assay type: in vivo, Syrian hamsters
Outline: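 Infected hamsters were dosed every 12 h from the time of infection. MOV was given by oral gavage under isoflurane in water with 10 % PEG400 and 2.5 % Kolliphor EL. FAV was given intraperitoneally to awake animals. Euthanasia was on D5. Lungs were collected after intratracheal instillation of 4 % formaldehyde, fixed 72 h at room temperature and paraffin-embedded. Lesions were graded semi-quantitatively (up to 4 = severe), and scores were summed.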

SARS-CoV-2 [8] = assay type: in vivo, Syrian hamsters; conditions: 150, 300, 400 mg/kg/day BID, from D0, D3
COVID-19 [9] = conditions: phase 3 MOVE OUT trial; cited from earlier work
cytokines in lungs = test: Expression level of seven cytokines in lungs; assay type: in vivo, Syrian hamsters; conditions: 300 mg/kg/day BID from D0, D5
SARS-CoV-2 [10] = assay type: in vivo, Syrian hamsters
SARS-CoV-2 [11] = assay type: in vivo, Syrian hamsters; conditions: for reduction of lung infectious viral titers vs untreated: 300 mg/kg/day BID oral, D3

SMILES: O=c1nc(NO)ccn1[C@@H]1O[C@H](CO)[C@@H](O)[C@H]1O [NHC, β-D N4-hydroxycytidine]
- NHC concentration in lung, 400 mg/kg/day BID compared to 150 mg/kg/day BID ([1]; 15 h after last intake): significantly higher
- NHC plasma trough concentrations ([1]; 15 h after last intake, MOV 150, 300, 400 mg/kg/day BID oral): comparable between doses
- lung and plasma NHC trough concentrations between treatment strategies ([1]; MOV 300 mg/kg/day BID from D-1, D0 or D1): no difference
- Lung partition coefficients (ratio of lung over plasma concentrations) ([1]; dose assessment experiment, all doses): above 1
- pulmonary partition coefficient ([1]; therapeutic strategies experiment, 300 mg/kg/day BID): above 1

SMILES: CC(C)C(=O)OC[C@H]1O[C@@H](n2ccc(NO)nc2=O)[C@H](O)[C@@H]1O [MOV, molnupiravir]
- viral RNA yields at the apical side of HAE vs virus control (SARS-CoV-2 [2]; 0.3 μM): no significant reduction
- viral RNA yields at the apical side of HAE vs virus control (SARS-CoV-2 [2]; 1 μM): significant reduction was observed at D3 and D4
- viral RNA yields at the apical side of HAE vs virus control (SARS-CoV-2 [2]; 3 μM): significant decrease
- viral infectious titres at the apical side of HAE vs virus control (SARS-CoV-2 [3]; 0.3 μM): significant decrease in infectious titres was observed only at D3
- viral infectious titres at the apical side of HAE vs virus control (SARS-CoV-2 [3]; 1 μM): Significant decrease
- viral infectious titres at the apical side of HAE vs virus control (SARS-CoV-2 [3]; 3 μM): Significant decrease
- IC50 (SARS-CoV-2 [3]; Severe acute respiratory syndrome coronavirus 2, in Homo sapiens): 1000 nM
- G to A MVs vs untreated group (SARS-CoV-2 genome [4]; 300 mg/kg/day BID): significant increase
- mean frequency of transitions-type MVs vs untreated (SARS-CoV-2 genome [4]; 300 mg/kg/day BID): higher in the treated group compared to the untreated group, but not significantly
- number of MVs with a frequency greater than 10 % vs untreated (SARS-CoV-2 genome [4]; 300 mg/kg/day BID): significant higher number
- mean number of MVs per genome (SARS-CoV-2 genome [4]; 300 mg/kg/day BID from D0): 29.5
- average number of MVs per genome (SARS-CoV-2 genome [5]; 0.3 μM): 20
- mean frequency of transition-type MVs (SARS-CoV-2 genome [5]; 0.3 μM): 0.81
- average number of MVs per genome (SARS-CoV-2 genome [5]; 1 μM): 88
- mean frequency of transition-type MVs (SARS-CoV-2 genome [5]; 1 μM): 0.97
- average number of MVs per genome (SARS-CoV-2 genome [5]; 3 μM): 18.3
- mean frequency of transition-type MVs (SARS-CoV-2 genome [5]; 3 μM): 0.89
- increase of type C to U-MVs, exposed vs non-exposed HAE (SARS-CoV-2 genome [5]; pooled analysis): significance found
- time to recovery (COVID-19 [6]): reduced time to recovery
- viral load (COVID-19 [6]): reduced viral load
- reduction in the risk of hospitalisation or death (COVID-19 [6]; vaccinated patients): no reduction
- cumulative pathological scores vs untreated group (SARS-CoV-2 [7]; MOV 300 mg/kg/day BID from D0, lungs at D5): no significant difference
- RNA viral yields in nasal washes vs untreated animals (SARS-CoV-2 [8]): no significant differences
- efficacy in reducing the risk of hospitalisation or death (COVID-19 [9]): modest efficacy
- expression of IL10 in lungs vs vehicle group (cytokines in lungs): reduction was not significant
- expression of TNF in lungs vs vehicle group (cytokines in lungs): reduction was not significant
- expression of cytokine CCl5 in lungs vs vehicle group (cytokines in lungs): significantly decrease
- expression of cytokine CxCl10 in lungs vs vehicle group (cytokines in lungs): significantly decrease
- viral RNA yields in lungs vs control group (SARS-CoV-2 [10]; 300 mg/kg/day BID, three treated groups (D-1, D0, D1)): did not differ significantly
- viral RNA yields in lungs vs untreated animals (SARS-CoV-2 [10]; 150 or 400 mg/kg/day BID oral, from D0, D3): significant lower
- infectious titers in clarified lung homogenates vs untreated animals (SARS-CoV-2 [11]; 150, 300 and 400 mg/kg/day BID oral, from D0, lungs at D3): significantly lower
- lung particle-to-infectious unit ratio vs untreated (SARS-CoV-2 [11]; dose assessment experiment, 150-400 mg/kg/day BID): No significant differences
- reduction of lung infectious viral titers vs untreated (SARS-CoV-2 [11]; pre-emptive (D0)): 1.03 log10
- lung particles to infectious unit ratio vs control (SARS-CoV-2 [11]; preventive (D-1), 300 mg/kg/day BID): significant elevation
- reduction of lung infectious viral titers vs untreated (SARS-CoV-2 [11]; preventive (D-1)): 1.12 log10

SMILES: CCC(CC)COC(=O)[C@H](C)N[P@](=O)(OC[C@H]1O[C@@](C#N)(c2ccc3c(N)ncnn23)[C@H](O)[C@@H]1O)Oc1ccccc1 [RDV, Remdesivir]
- infectious titres in HAE (SARS-CoV-2 [3]; 10 μM, positive control): significantly reduced

SMILES: NC(=O)c1nc(F)c[nH]c1=O [FAV, Favipiravir]
- cumulative pathological scores vs untreated group (SARS-CoV-2 [7]; FAV intraperitoneally 925 mg/kg/day BID, lungs at D5): significantly different score
